Laboratory results reported in ChEMBL document CHEMBL1909527, “Asymmetric synthesis and biological evaluation of N-cyclohexyl-4-[1-(2,4-dichlorophenyl)-1-(p-tolyl)methyl]piperazine-1-carboxamide as hCB1 receptor antagonists” (Eur J Med Chem, 2011).
pIC50, pKi: −log10 of the molar value. Active and inactive are the calls of the source. The rule behind the calls is not given here.

How the values were obtained:
[1] = biological target: T1, Cannabinoid receptor 1 (Homo sapiens, UniProt P21554); assay: Displacement of [3H]-CP-55940 from human CB1 receptor expressed in CHO cells pretreated for 10 mins measured after 3 hrs by scintillation counting; type: cell-based
Summary of the method: (§1)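 Whole-cell binding in CHO cells stably expressing hCB1 or hCB2, serum-starved in serum-free F12 for 3 h, pretreated with varying compound concentrations 10 min, then [3H]-CP-55940 added; 3 h at 37 °C. Cells washed 5× with warm PBS, lysed in PBS/1% SDS, bound radioactivity counted. Triplicate; Ki from nonlinear-regression IC50 via Cheng-Prusoff; mean ± SEM, n = 3 independent experiments.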

[2] = Tmax in Sprague-Dawley rat at 10 mg/kg, po by LC/MS/MS analysis; type: ADME, organism-based; design: dose 10 mg/kg, route oral; conditions: in vivo
Summary of the method: (§2)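 Sprague-Dawley rats dosed orally at 10 mg/kg; blood drawn at various time points into lithium heparin tubes, centrifuged, plasma stored at −20 °C until analysis. Values are mean ± SEM of at least three experiments.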

[3] = Ratio of drug level in brain to plasma in Sprague-Dawley rat at 10 mg/kg, po measured 9 hrs post dose by LC/MS/MS analysis; type: ADME, organism-based; design: dose 10 mg/kg, route oral; conditions: read-out: BPR
Summary of the method: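 Rats given 10 mg/kg orally and sacrificed at 3, 5 and 9 h post-dose; whole brain and blood collected and stored at −20 °C; brain/plasma ratio reported at 9 h. Mean ± SEM, at least three experiments.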

[4] = AUC (0 to infinity) in Sprague-Dawley rat at 10 mg/kg, po by LC/MS/MS analysis; type: ADME, organism-based; design: time infinity, dose 10 mg/kg, route oral; conditions: plasma; summary of the method: as §2
[5] = Cmax in Sprague-Dawley rat at 10 mg/kg, po by LC/MS/MS analysis; type: ADME, organism-based; design: dose 10 mg/kg, route oral; conditions: in vivo; summary of the method: as §2
[6] = biological target: T1, Cannabinoid receptor 1; assay: Antagonist activity at human CB1 receptor expressed in CHO cells coexpressing Galpha15/16 assessed as inhibition of CP55940-induced Ca2+ release after 10 mins by micro plate reader assay; type: functional, cell-based
Summary of the method: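 CHO-hCB1 cells co-expressing Gα15/16 loaded with fluo-4 AM in HBSS (with […] sulfinpyrazone, pH 7.4) at 37 °C for 50 min, washed, then given test compound at various concentrations (DMSO final 1%) for 10 min at room temperature before CP55940 addition; intracellular calcium read at ex 485/em 525 nm. Triplicate; IC50 from dose-response curves, mean ± SEM, n = 3.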

[7] = tested on: Mus musculus; assay: Antiobesity activity in diet-induced obese C57BL/6J mouse assessed as reduction of body weight at 10 mg/kg, po qd for 35 days; type: functional, organism-based; design: dose 10 mg/kg
Summary of the method: (§3)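 DIO mice aged 20–24 weeks, kept on high-fat diet throughout, group-housed at 25 °C on a 12 h/12 h light-dark cycle, conditioned to water gavage for 5 days. Dosed orally once daily for 35 days with vehicle (0.1% Tween 80) or compound at 10 mg/kg, 1 h before dark cycle; n = 9–10/group. Food intake and body weight measured weekly; visceral fat mass at study end.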

[8] = Oral bioavailability in Sprague-Dawley rat at 10 mg/kg by LC/MS/MS analysis; type: ADME, organism-based; conditions: in vivo; summary of the method: as §2
[9] = tested on: Mus musculus; assay: Antiobesity activity in diet-induced obese C57BL/6J mouse assessed as reduction in food intake at 10 mg/kg, po qd for 35 days; type: functional, organism-based; design: dose 10 mg/kg; summary of the method: as §3
[10] = Half life in Sprague-Dawley rat at 10 mg/kg, po by LC/MS/MS analysis; type: ADME, organism-based; design: dose 10 mg/kg, route oral; conditions: in vivo; summary of the method: as §2
[11] = biological target: Cannabinoid receptor 2 (Homo sapiens, UniProt P34972); assay: Displacement of [3H]-CP-55940 from human CB2 receptor expressed in CHO cells pretreated for 10 mins measured after 3 hrs by scintillation counting; type: cell-based; summary of the method: as §1
[12] = tested on: Mus musculus; assay: Antiobesity activity in diet-induced obese C57BL/6J mouse assessed as reduction in visceral fat mass at 10 mg/kg, po qd for 35 days; type: functional, organism-based; design: dose 10 mg/kg; summary of the method: as §3

T1 sequence (P21554 whole entry): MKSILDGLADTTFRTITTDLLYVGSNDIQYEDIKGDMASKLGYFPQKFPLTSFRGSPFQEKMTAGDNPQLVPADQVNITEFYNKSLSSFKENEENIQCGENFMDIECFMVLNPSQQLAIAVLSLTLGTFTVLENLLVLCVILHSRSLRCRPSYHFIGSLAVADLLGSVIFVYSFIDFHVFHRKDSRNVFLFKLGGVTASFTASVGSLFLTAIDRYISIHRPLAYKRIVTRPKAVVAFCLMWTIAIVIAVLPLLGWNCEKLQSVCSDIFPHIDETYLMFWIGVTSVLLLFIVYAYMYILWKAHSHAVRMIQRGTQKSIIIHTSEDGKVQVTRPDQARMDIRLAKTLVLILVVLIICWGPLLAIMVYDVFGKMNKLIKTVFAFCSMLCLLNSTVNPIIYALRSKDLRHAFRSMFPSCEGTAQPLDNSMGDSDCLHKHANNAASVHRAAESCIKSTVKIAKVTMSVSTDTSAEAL
Cannabinoid receptor 2, sequence (P34972 whole entry): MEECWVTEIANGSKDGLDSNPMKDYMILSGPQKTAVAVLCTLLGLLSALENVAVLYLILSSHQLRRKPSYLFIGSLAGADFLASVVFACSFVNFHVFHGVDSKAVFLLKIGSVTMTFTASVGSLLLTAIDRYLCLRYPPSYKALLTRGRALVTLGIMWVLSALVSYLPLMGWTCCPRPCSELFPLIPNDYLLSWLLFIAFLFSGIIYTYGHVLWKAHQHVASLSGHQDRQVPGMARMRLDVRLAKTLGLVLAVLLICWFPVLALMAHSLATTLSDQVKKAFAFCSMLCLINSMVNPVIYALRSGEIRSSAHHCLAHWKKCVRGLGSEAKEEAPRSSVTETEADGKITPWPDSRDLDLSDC

Row | pKi [1] | Tmax [2] [h] | Kp at 9 h [3] | AUC(0-inf) [4] [µg·h/mL] | Cmax [5] [µg/mL] | pIC50 [6] | bioavailability [8] [%] | half-life [10] [h] | pKi [11] | Compound | Activity [7] | Activity [9] | Activity [12]
1 | 8.96 | 1.3 | 1.42 | 0.695 | 0.129 | 7.67 | 6 | 3.4 | 6.62 | Cc1ccc([C@@H](c2ccc(Cl)cc2Cl)N2CCN(C(=O)NC3CCCCC3)CC2)cc1 | inactive | inactive | –
2 | – | 2.4 | 0.91 | 0.883 | 0.179 | – | 8 | 2.3 | – | Cc1ccc(C(c2ccc(Cl)cc2Cl)N2CCN(C(=O)NC3CCCCC3)CC2)cc1 (racemic) | – | – | –
3 | 9.70 | 1.2 | 0.88 | 0.655 | 0.116 | 9.05 | 15 | 3.8 | 6.64 | Cc1ccc([C@H](c2ccc(Cl)cc2Cl)N2CCN(C(=O)NC3CCCCC3)CC2)cc1 | Active | inactive | Active
